System: Japanese patients with solid tumors
Experiment: Phase I dose-escalation study: safety, tolerability, DLT and MTD
Type: in vivo, human
Conditions: for Tolerability: dose level of up to 90 mg
Summary of the method: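 Oral test compound (tosylate salt) was given QD on days 1–21 of 28-day cycles in cohorts of 3–6 patients at 60, 90 or 120 mg. Escalation used a modified continual reassessment method (Bayesian logistic regression, escalation with overdose control). DLT window was cycle 1 (28 days). AEs were coded with MedDRA 18.0 and graded by CTCAE v4.0 (Japanese). Analysis covered patients receiving ≥1 dose.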

[1] = Cohort 3 120 mg/d (n = 4), All grades
[2] = Cohort 3 120 mg/d (n = 4), Grade ≥ 3

CC1(C)CCC2(CC1)N[C@@H](C(=O)N[C@@H]1CC[C@@H](C(N)=O)OC1)[C@H](c1ccnc(Cl)c1F)[C@]21C(=O)Nc2cc(Cl)ccc21 [milademetan, Milademetan]
3 n: Grade ≥ 3 TEAE: anemia (all 18 patients)
4 (22.2) n (%): TEAE: Alanine aminotransferase increased (Total (n = 18), All grades) | TEAE: Aspartate aminotransferase increased (Total (n = 18), All grades) | TEAE: Lymphocyte count decreased (Total (n = 18), All grades) | TEAE: Pyrexia (Total (n = 18), All grades) | TEAE: Platelet count decreased (Total (n = 18), Grade ≥ 3)
50.0%: TEAE: anemia, frequency (all 18 patients, all grades) | TEAE: fatigue, frequency (all 18 patients, all grades) | TEAE: white blood cell count decreased, frequency (all 18 patients, all grades)
1 (25.0) n (%): TEAE: Pyrexia [1] | TEAE: Sepsis [1] | TEAE: Alanine aminotransferase increased [2] | TEAE: Aspartate aminotransferase increased [2] | TEAE: Disease progression [2] | TEAE: Hyponatremia [2] | TEAE: Lymphocyte count decreased [2] | TEAE: Neutrophil count decreased [2] | TEAE: Sepsis [2] | TEAE: White blood cell count decreased [2]
2 n: Grade ≥ 3 TEAE: ALT increased (all 18 patients) | Grade ≥ 3 TEAE: hyponatremia (all 18 patients) | Dose interruption because of decreased appetite (all cohorts)
72.2%: TEAE: nausea, frequency (all 18 patients, all grades)
61.1%: TEAE: decreased appetite, frequency (all 18 patients, all grades) | TEAE: platelet count decreased, frequency (all 18 patients, all grades)
Three patients withdrew: Withdrawal from the study because of TEAEs (one in 90-mg cohort, two in 120-mg cohort)
well tolerated: Tolerability (once-daily 21/28-day schedule)
2 (50.0) n (%): TEAE: Lymphocyte count decreased [1] | TEAE: Neutrophil count decreased [1] | TEAE: Vomiting [1] | TEAE: White blood cell count decreased [1]
33.3%: Serious TEAEs, percentage of patients (six out of 18 patients)
no clinically relevant changes: Changes in laboratory parameters (other than platelet count decreased), vital signs, electrocardiogram (hematology, blood chemistry, coagulation, urinalysis, vital signs, ECG)
1 (5.6) n (%): TEAE: Disease progression (Total (n = 18), All grades) | TEAE: Hypophosphataemic rickets (Total (n = 18), All grades) | TEAE: Jaundice cholestatic (Total (n = 18), All grades) | TEAE: Lymphangiosis carcinomatosa (Total (n = 18), All grades) | TEAE: Sepsis (Total (n = 18), All grades) | TEAE: Urinary tract infection (Total (n = 18), All grades) | TEAE: Aspartate aminotransferase increased (Total (n = 18), Grade ≥ 3) | TEAE: Disease progression (Total (n = 18), Grade ≥ 3) | TEAE: Hypophosphataemic rickets (Total (n = 18), Grade ≥ 3) | TEAE: Jaundice cholestatic (Total (n = 18), Grade ≥ 3) | TEAE: Lymphangiosis carcinomatosa (Total (n = 18), Grade ≥ 3) | TEAE: Lymphocyte count decreased (Total (n = 18), Grade ≥ 3) | TEAE: Neutrophil count decreased (Total (n = 18), Grade ≥ 3) | TEAE: Sepsis (Total (n = 18), Grade ≥ 3) | TEAE: Urinary tract infection (Total (n = 18), Grade ≥ 3) | TEAE: White blood cell count decreased (Total (n = 18), Grade ≥ 3)
3 (75.0) n (%): TEAE: Nausea [1] | TEAE: Platelet count decreased [1] | TEAE: Platelet count decreased [2]
11 (61.1) n (%): TEAE: Decreased appetite (Total (n = 18), All grades) | TEAE: Platelet count decreased (Total (n = 18), All grades)
90 mg: Maximum tolerated dose (MTD) (once-daily 21/28-day schedule) | Recommended dose for phase II (once-daily 21/28-day schedule)
6 n: Dose interruption because of nausea (all cohorts)
generally safe and well tolerated: Tolerability (once-daily 21/28-day schedule, listed as Milademetan)
2 (11.1) n (%): TEAE: Alanine aminotransferase increased (Total (n = 18), Grade ≥ 3) | TEAE: Hyponatremia (Total (n = 18), Grade ≥ 3)
18 patients: Patients with at least one drug-related TEAE (of 18 patients)
3 (16.7) n (%): TEAE: Anemia (Total (n = 18), Grade ≥ 3)
8 (44.4) n (%): TEAE: Hypoalbuminemia (Total (n = 18), All grades)
5 (27.8) n (%): TEAE: Constipation (Total (n = 18), All grades) | TEAE: Diarrhea (Total (n = 18), All grades) | TEAE: Hyponatremia (Total (n = 18), All grades) | TEAE: Neutrophil count decreased (Total (n = 18), All grades) | TEAE: Vomiting (Total (n = 18), All grades)
13 (72.2) n (%): TEAE: Nausea (Total (n = 18), All grades)
ten patients: Dose interruptions (all cohorts)
No patients required a dose reduction: Dose reduction due to TEAEs (all cohorts)
0 (0.0) n (%): TEAE: Hypophosphataemic rickets [1] | TEAE: Jaundice cholestatic [1] | TEAE: Lymphangiosis carcinomatosa [1] | TEAE: Urinary tract infection [1] | TEAE: Anemia [2] | TEAE: Constipation [2] | TEAE: Decreased appetite [2] | TEAE: Diarrhea [2] | TEAE: Fatigue [2] | TEAE: Hypoalbuminemia [2] | TEAE: Hypophosphataemic rickets [2] | TEAE: Jaundice cholestatic [2] | TEAE: Lymphangiosis carcinomatosa [2] | TEAE: Nausea [2] | TEAE: Pyrexia [2] | TEAE: Urinary tract infection [2] | TEAE: Vomiting [2] | TEAE: Constipation (Total (n = 18), Grade ≥ 3) | TEAE: Decreased appetite (Total (n = 18), Grade ≥ 3) | TEAE: Diarrhea (Total (n = 18), Grade ≥ 3) | TEAE: Fatigue (Total (n = 18), Grade ≥ 3) | TEAE: Hypoalbuminemia (Total (n = 18), Grade ≥ 3) | TEAE: Nausea (Total (n = 18), Grade ≥ 3) | TEAE: Pyrexia (Total (n = 18), Grade ≥ 3) | TEAE: Vomiting (Total (n = 18), Grade ≥ 3)
9 (50.0) n (%): TEAE: Anemia (Total (n = 18), All grades) | TEAE: Fatigue (Total (n = 18), All grades) | TEAE: White blood cell count decreased (Total (n = 18), All grades)
38.9%: Drug-related TEAE: anemia, frequency (all 18 patients)
Six patients: Patients who developed serious TEAEs (four at 90 mg, one at 60 mg, one at 120 mg, eight serious TEAEs)
4 n: Grade ≥ 3 TEAE: platelet count decreased (all 18 patients) | Dose interruption because of platelet count decreased (all cohorts)
90 mg/day: Maximum tolerated dose (MTD) (days 1 to 21 of a 28-day cycle)

From publication PMC8177775 (Cancer Science, 2021)
